High-throughput results as filed in PubChem.
Sampled rows, rich in hits. Any-hit rate of the full collection: about 2.9%.
FGF22 binding = binders of human FGF22 protein, primary screen, FGF22 synaptogenesis inhibitor project, biophysical, thermal shift, single point. activity (Tm shift, normalised), % at 9.99 µM. recombinant FGF22 thermal shift, SYPRO orange fluorescence; percent of sucrose octasulfate shift, DMSO zero. Fibroblast growth factor 22 (Homo sapiens), Q9HCT0. 340,000 compounds, 1.5% hits;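 active = mean Tm shift, scaled 0 neutral to 100 positive control, at about 1.3% or above, every replicate too, limit read from the data; inconclusive = no clear call, values can overlap the other calls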
Target sequence (Q9HCT0 whole entry, looked up): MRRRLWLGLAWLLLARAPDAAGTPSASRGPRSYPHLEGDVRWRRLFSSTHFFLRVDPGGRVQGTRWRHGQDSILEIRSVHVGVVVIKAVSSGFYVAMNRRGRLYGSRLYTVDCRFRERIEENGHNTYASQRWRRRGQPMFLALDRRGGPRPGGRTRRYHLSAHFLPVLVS
Cneo AK release = Cryptococcus neoformans cell lysis inducers, primary screen, AK release luminescence, single concentration | C. neoformans lysis, adenylate kinase release luminescence, 4 h; normalised: neutral wells 0, clomiphene wells 100 | lysis activity, % at 15 µM | 360,000 compounds, 0.2% hits;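 active = mean lysis activity across replicates of at least 80%, whatever share of replicates individually reach that level; inactive = mean lysis activity below 80%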
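Test system: log-phase Cryptococcus neoformans yeast cells. Input: 5 × 10^6 yeast cells/mL. Medium: fresh YPD growth medium. Doses: single dose. Incubation: static 4 h at 37 °C with compound, 1 h detection. Measured by: luminescent adenylate kinase detection reagent. Read-out: signal increase indicating cell lysis. Benchmarks: Clomiphene.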
rRNA inh HTS = reduced GFP signal of wild-type E. coli, primary screen, bacterial rRNA inhibitor project, GFP/RFP fluorescence, OD600, single point. E. coli WT GFP vs humanized-ribosome RFP mutants, 24 h; active compounds read low; DMSO median 0, no signal -100. GFP signal change (wild-type ribosome), % (concentration not given with the values). 350,000 compounds, 1.6% hits;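 active = significant combined selectivity score with lowered wild-type GFP, culture density cut under 30%, mutant RFP and density less affected; inactive = any of these conditions unmet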
PGC1a acetyl inh = inhibitors of PGC1a acetylation signal, primary screen, cell-based, U2OS, AlphaScreen, inhibitor mode | AlphaScreen anti-acetyl-lysine; with virally co-expressed GCN5 acetyltransferase | inhibition, % at 15.6 µM | 350,000 compounds, 0.17% hits | AID 651687, 2012;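 active = every replicate shows inhibition of at least 40%; inconclusive = mean inhibition at least 40% but some replicate below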;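 note: 0% = neutral control wells and 100% = positive control wells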
Vif imaging = HIV Vif self-association inhibitors, primary screen, imaging, HEK293T, single point; HEK293T cells, Vif self-association by quenched fluorescence, 24 h; inhibition, % at 7.49 µM; 340,000 compounds, 0.35% hits; in the data active = inhibition above about 50%, passing the limit was not always enough; inconclusive = no clear call, values can overlap the other calls; inactive = below about 31%
PglD DTNB = C. jejuni PglD acetyltransferase inhibitors, primary screen, biochemical, DTNB colorimetric, single point; UDP-N-acetylbacillosamine N-acetyltransferase PglD (Campylobacter jejuni); purified PglD enzyme, DTNB colorimetric CoA detection; inhibition, % at 12.5 µM; 360,000 compounds, 0.098% hits; AID 602405, 2012; in the data active = inhibition above about 16%, passing the limit was not always enough; inconclusive = no clear call, values can overlap the other calls
Starred values were filed as active, the others as inactive.

Screening Fc1cccc(C2NN=C(c3ccccc3)S2)c1 (stereo not given) returned FGF22 binding 44*, Cneo AK release -3, rRNA inh HTS 6, PGC1a acetyl inh -2, Vif imaging 9 and PglD DTNB -3.
COc1ccc2nc3ccccc3nc2c1NC(=O)c1ccccc1Cl was read as FGF22 binding 43*, rRNA inh HTS 19, PGC1a acetyl inh -18 and Vif imaging -1.
`c1ccc(Cn2c(NCc3ccccn3)nc3ccccc32)cc1` gave FGF22 binding 43*, Cneo AK release 4, rRNA inh HTS -6, Vif imaging -4 and PglD DTNB -3.
For C=CC(C)(O)CCCC(C)CCCC(C)CCCC(C)C (stereo not given) the results were FGF22 binding 0, Cneo AK release -2, rRNA inh HTS 4, PGC1a acetyl inh -2, Vif imaging 160* and PglD DTNB 1.
For C[C@@H]1CCCCO[C@@H](CN(C)CC2CCCCC2)[C@@H](C)CN([C@@H](C)CO)C(=O)c2cc(NC(=O)Nc3ccc4c(c3)OCO4)ccc2O1 the results were Cneo AK release 3, rRNA inh HTS 0, PGC1a acetyl inh 20 and PglD DTNB -2.
`S=c1nc(C2COc3ccccc3O2)[nH][nH]1` (stereo not given) gave FGF22 binding 43*, Cneo AK release -3, rRNA inh HTS 2, PGC1a acetyl inh 2, Vif imaging -11 and PglD DTNB -2.
Screening CCCCSc1nc(N)c(C#N)c(-c2cccs2)c1C#N returned FGF22 binding 0, Cneo AK release -2, rRNA inh HTS -31*, PGC1a acetyl inh -37, Vif imaging -8 and PglD DTNB -3.
CCN(CC)S(=O)(=O)c1ccc(C(=O)NNC2=NS(=O)(=O)c3ccccc32)cc1 was read as FGF22 binding 0, Cneo AK release 0, rRNA inh HTS 9, PGC1a acetyl inh -3, Vif imaging -6 and PglD DTNB 2.
For O=C(O)CN1C(=O)CSC1=S the results were FGF22 binding 0, Cneo AK release -2, rRNA inh HTS 12, PGC1a acetyl inh 2, Vif imaging -3 and PglD DTNB -1.
Cc1ccc(C(=O)NC(=S)c2c(C)cc3ccccn23)cc1 was read as FGF22 binding 0, Cneo AK release 10, rRNA inh HTS -15*, PGC1a acetyl inh -5, Vif imaging 5 and PglD DTNB 6.
For O=C(/C=C/c1ccc(Br)o1)Nc1nccs1 the results were FGF22 binding 44*, rRNA inh HTS 9 and Vif imaging 3.
`O=C(CNC(=O)c1ccc(Cl)cc1)OC1CCOC1=O` (stereo not given) gave FGF22 binding 43*, rRNA inh HTS 8, PGC1a acetyl inh 7 and Vif imaging 0.
`COC(=O)C[C@H]1CC[C@H]2[C@H](COc3ccc(NC(=O)Nc4ccc(C#N)cc4)cc3C(=O)N2C)O1` gave FGF22 binding 0, Cneo AK release -7, rRNA inh HTS -12, PGC1a acetyl inh -6 and PglD DTNB 5.
O=c1oc(=S)oc2c1[C@H](c1ccc(Cl)cc1)O[C@H](C1CC1)C2 was read as FGF22 binding 0 and rRNA inh HTS -43*.
`Cc1ccc(C(=O)N/C(=C\c2sccc2C)C(=O)NCc2ccncc2)cc1` gave Vif imaging 0.
For Cc1ccc(S(=O)(=O)NC[C@H]2CC[C@@H]3[C@@H](CN3Cc3cc(-c4ccccc4)on3)O2)cc1 the results were PGC1a acetyl inh -1.
CC(=O)N1[C@@H]2CN(S(=O)(=O)c3ccccc3F)c3ccccc3[C@@H]2[C@@H]1CO was read as FGF22 binding 0, Cneo AK release 92*, rRNA inh HTS 0, PGC1a acetyl inh 16 and PglD DTNB 1.
`O=C(C1CCOCC1)N1CC[C@@H]2[C@H](CO)Nc3ccc(-c4ccc(F)cc4)cc3[C@@H]21` gave FGF22 binding 0, Cneo AK release -14, rRNA inh HTS 1, PGC1a acetyl inh 0 and PglD DTNB 2.
CC(C)C(=O)N1CCN(c2nc3ccc(Cl)cc3s2)CC1 was read as FGF22 binding 0, Cneo AK release 8, rRNA inh HTS -35*, PGC1a acetyl inh -10, Vif imaging -1 and PglD DTNB -4.
O=C(Oc1cccnc1)c1ccco1 was read as Cneo AK release 0, PGC1a acetyl inh -3, Vif imaging 3 and PglD DTNB 0.
Screening COc1ccccc1N(CC(=O)N/N=C/c1ccc(OCC(=O)NCc2ccco2)cc1)S(=O)(=O)c1ccc(C)cc1 returned Cneo AK release -1, PGC1a acetyl inh 3, Vif imaging 8 and PglD DTNB -1.
Screening Cc1c(O)c(=O)n(-c2ccccc2)n1C returned FGF22 binding 0, Cneo AK release 5, rRNA inh HTS -16*, PGC1a acetyl inh 2, Vif imaging -3 and PglD DTNB 6.
`CCOC(=O)c1c(NC(=O)/C=C\C(=O)O)sc(C)c1-c1ccccc1` gave FGF22 binding 43, rRNA inh HTS -39, PGC1a acetyl inh 12 and Vif imaging 2.
For C[C@H](CO)N1C[C@H](C)[C@@H](CN(C)S(=O)(=O)c2ccccc2)Oc2ccc(NC(=O)Nc3cccc4ccccc34)cc2CC1=O the results were FGF22 binding 0, Cneo AK release -4, rRNA inh HTS 0, PGC1a acetyl inh -11 and PglD DTNB 10.
For Cc1cccc(N2CCN(C(=O)CNC(=O)c3cccc([N+](=O)[O-])c3)CC2)c1C the results were FGF22 binding 0, Cneo AK release 0, rRNA inh HTS -19*, PGC1a acetyl inh 16, Vif imaging -7 and PglD DTNB -2.
For O=C(C[C@@H]1CC[C@H]2[C@@H](COC[C@@H](O)CN2S(=O)(=O)c2ccc(F)cc2)O1)NCC1CC1 the results were FGF22 binding 0, Cneo AK release 3, rRNA inh HTS 6, PGC1a acetyl inh -1 and PglD DTNB -2.
c1ccc(CN2CCC(=NNc3nc4ccccc4[nH]3)CC2)cc1 was read as FGF22 binding 43, Cneo AK release 3, rRNA inh HTS -27, PGC1a acetyl inh 8, Vif imaging -6 and PglD DTNB 6.
CCOC(=O)c1cc(C)n(-c2ccc(OC)c(OC)c2)c1C was read as Cneo AK release 0, PGC1a acetyl inh 0, Vif imaging 16 and PglD DTNB -2.
For NC(=O)COC(=O)c1cc(-c2cccs2)nn1-c1ccccc1 the results were FGF22 binding 0, Cneo AK release 1, rRNA inh HTS 11, Vif imaging -2 and PglD DTNB 4.
